# Article PMC3210016 (Cancer research, 2010)
# Columns and labels:
# HCC2429 cells [1] = assay: Apoptosis screen of peptide library; format: cell-based, human; details: representative experiment, Figure 1A, quadruplicate
# How it was run: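 A library of 155 peptides (5–15 residues) spanning the 34 EGF-like repeats of the Notch3 ECD was screened. HCC2429 and HeLa cells were seeded at 3,000 cells per well in 384-well format. Annexin V Alexa Fluor 680 (1:2,200 in RPMI) and peptide solution (0.1 mg/ml in RPMI before addition) were added. After overnight incubation, fluorescence was read on an FMAT 8100 HTS system, in quadruplicate per peptide.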
# HCC2429 cells [2] = assay: Apoptosis assay; format: cell-based, human; details: HCC2429, 24 hours, serum-free RPMI, flow cytometry; Figure 2D
# How it was run: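 HCC2429 cells were exposed for 24 hours in serum-free RPMI to Notch3 ECD-derived peptides or peptide–Fc fusion proteins. The concentration was not given. Apoptotic fraction was measured with an Annexin V-FITC kit on a flow cytometer, with a γ-secretase inhibitor as positive control. Comparisons used the Wilcoxon rank-sum test, with significance at P < 0.05.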
Substance,"Induction of apoptosis (fluorescence, FMAT 8100 HTS) (HCC2429 cells [1])",Apoptosis (Annexin V-FITC) (HCC2429 cells [2])
CATAV [Peptide N102],induced apoptosis,
CLNGGS [Peptide N132],induced apoptosis,
CFHGAT [Peptide N103],induced apoptosis,
CVCVNGWTGES [Peptide N17],,highest apoptotic activity
